Screening results from PubChem BioAssay.
The list is not random: actives were taken first. Their share in the collection is about 4.5%.
OX1R antag-1: antagonists of human orexin 1 receptor. 330,000 compounds, 0.43% hits. CHO/OX1R cells, Fluo-8 calcium fluorescence, orexin A. O43613. inhibition, % at 5 µM;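 active = inhibition above its plate's threshold, mean inhibition of all tested compounds on the plate plus 3 SD, cut at about 37% in these data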
TAAR1 antagonist: human TAAR1 antagonism. Q96RJ0. CHO RD-HGA16 TAAR1, Fluo-8 calcium fluorescence, antagonist. inhibition, % at 3 µM. 360,000 compounds, 1.5% hits;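 active = inhibition above a per-plate cutoff, the mean inhibition of test compounds on that plate plus 3 SD, cut at about 49% in these data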
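Material: CHO RD-HGA16 cells bearing hTAAR1; compound dosing: one-point dosing, 3 µM nominal final; schedule: dye loading 75 min at 37 °C, then 30 min room temperature; measured by: calcium fluorescence with Fluo-8; control set: vehicle and agonist controls; replication: n of 1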
TAAR1 agonist: human TAAR1 agonism. Q96RJ0. CHO RD-HGA16 TAAR1, Fluo-8 calcium fluorescence; vehicle wells 0%, saturating PEA agonist 100%. activation, % at 3 µM. 360,000 compounds, 0.99% hits. AID 624467;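 active = activation above the mean activation of all test compounds in the run plus 3 SD, cut at about 38% in these data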
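Test system: RD-HGA16 (CHO) cells co-expressing Gα16 and hTAAR1 | Doses: Single dose, 3 µM | Schedule: 17-24 h seeding, 75 min 37 °C dye, 30 min RT | Evaluation: % activation from peak over basal fluorescence ratio, DMSO-to-PEA scaled | Technique: Kinetic Fluo-8 calcium fluorescence | Benchmarks: Low control DMSO, high control PEA (EC100)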
CHO parental Ca: signal in parental CHO cells, OX1R antagonist counter-screen; inhibition, % at 5.6 µM; AID 463079; parental CHO-K1, ATP-induced calcium, Fluo-8 fluorescence; 330,000 compounds, 0.63% hits;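 active = inhibition above that plate's mean sample inhibition plus 3 SD, cut at about 26% in these data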
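Assay system: untransfected parental CHO cell line. Also added: ATP agonist challenge. Dosing: one dose, 5.6 µM nominal. Measured by: Fluo-8 fluorescence. Read-out: % inhibition. Benchmarks: ATP wells versus no-ATP DMSO wells. Repeats: no replicates.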
OX1R antag-2: blocks the human orexin 1 receptor | O43613 | OX1R-expressing cells, FRET antagonist read-out | inhibition, % at 6.6 µM | 330,000 compounds, 1.8% hits | AID 485270; in the data active = inhibition mostly above about 38%, no sharp cut-off; inactive = mostly below about 40%
GPR7 antag: human neuropeptides B/W receptor 1 antagonism | inhibition, % at 4.4 µM | 290,000 compounds, 1.1% hits | GPR7-expressing cells, fluorescence antagonist assay | P48145; in the data active = inhibition above about 16%, passing the limit was not always enough;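 also: cells stimulated with the agonist NPW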
Target sequence (P48145 whole entry, looked up): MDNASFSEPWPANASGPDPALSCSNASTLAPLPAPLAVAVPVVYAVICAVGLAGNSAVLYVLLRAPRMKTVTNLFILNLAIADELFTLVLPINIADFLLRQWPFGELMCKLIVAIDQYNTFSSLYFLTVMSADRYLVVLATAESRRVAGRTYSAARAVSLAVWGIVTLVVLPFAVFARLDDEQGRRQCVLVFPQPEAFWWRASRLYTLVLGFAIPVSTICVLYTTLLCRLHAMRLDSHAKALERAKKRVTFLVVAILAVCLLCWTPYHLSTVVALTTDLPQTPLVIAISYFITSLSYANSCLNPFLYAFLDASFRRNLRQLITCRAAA
GPR7 antag conf: confirmation of human GPR7 antagonists | shares compounds with GPR7 antag | GPR7-expressing cells, calcium fluorescence antagonist mode | inhibition, % at 4.4 µM | 2,400 compounds, 52% hits; in the data active = inhibition above about 24%;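 also: stimulated with the GPR7 agonist NPW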
MCHR1 antag: MCHR1 (human) antagonism in GPR7 counter-screen; shares compounds with GPR7 antag; MCHR1-expressing cells, fluorescence antagonist assay; inhibition, % at 4.4 µM; 2,400 compounds, 62% hits; AID 2148; in the data active = inhibition above about 22%
Hits are given with their value; . = inactive; / = not tested or not shown.

SMILES | OX1R antag-1 | TAAR1 antagonist | TAAR1 agonist | CHO parental Ca | OX1R antag-2 | GPR7 antag | GPR7 antag conf | MCHR1 antag
Nc1c(C(=O)NCc2ccc3c(c2)OCO3)c2nc3ccccc3nc2n1CCCN1CCOCC1 | . | . | . | 33 | . | 23 | 49 | 51
O=C(COC(=O)c1cc(Cl)ccc1O)NCCC1=CCCCC1 | . | . | . | . | . | / | / | /
O=C(Nc1ccc(-c2nc3ccccc3s2)cc1)C1=COCCO1 | . | . | . | . | . | . | / | /
CC(=O)Nc1cccc(-c2ccnc3c2CC(C(=O)NCc2ccc(N(C)C)cc2)O3)c1 (stereo unspecified) | / | . | . | / | / | / | / | /
Cc1cccc(Nc2ccc3nonc3c2[N+](=O)[O-])c1C | . | . | . | . | . | . | / | /
CC(=O)c1ccc(NC(=O)CNC2CCCCC2)cc1 | . | . | . | . | . | 36 | . | .
Nc1nonc1C(=O)NCCNCc1ccccc1OCc1ccccc1F | . | . | . | . | . | 29 | 36 | 33
Cc1cccc(NS(=O)(=O)Cc2ccccc2)c1C | . | . | . | . | . | . | / | /
CC(=O)Nc1cnc(-c2ccc3c(c2)OCO3)cn1 | / | . | . | / | / | / | / | /
CCOc1cc(N2CCOCC2)c(OCC)cc1NC(=O)COC(=O)c1ccc([N+](=O)[O-])o1 | . | . | . | . | . | / | / | /
Cc1ccc(C(=O)N/N=C/c2ccoc2)cc1C | . | . | . | . | . | 26 | . | .
Cn1cc(Cc2ccc(C(=O)NC34CC5CC(CC(C5)C3)C4)cn2)c2ccccc21 | / | . | . | / | / | / | / | /
O=C(O)CCN1C(=O)c2ccc(NC(=O)c3cccs3)cc2C1=O | . | . | . | . | . | . | / | /
CC(C)Cc1ccc(C(C)C(N)=NCCc2ccccc2)cc1 (stereo unspecified) | / | . | . | / | / | 52 | 39 | 54
CCOc1ccc(CSC(=N)N)cc1 | . | . | . | . | . | . | / | /
N#CC(C#N)=C1C=C2C=C(N3CCCCCC3)CCC2CC1 (stereo unspecified) | / | 104.4 | 956.7 | / | / | 71.7 | 96.7 | 109.8
CCC(c1nnnn1Cc1ccco1)N1CCN(c2cc(Cl)ccc2C)CC1 (stereo unspecified) | . | . | . | . | . | 23.4 | 30.3 | 52.0
CC(C)=NOCC(=O)Nn1c(COc2c(C)cccc2C)nc2ccccc2c1=O | . | . | . | . | . | 26 | . | .
O=C(c1cccc([N+](=O)[O-])c1)N1CCN(c2cccc(Cl)c2)CC1 | . | . | . | . | . | 23 | 31 | 24
O=S(=O)(NC1CC1)c1ccc(S(=O)(=O)N2CCc3ccccc32)cc1 | . | . | . | . | . | 22 | . | 29
CC1CCN(S(=O)(=O)c2ccc(NC(=O)CNC3CCCCC3)cc2)CC1 | . | . | . | . | . | . | / | /
O=C(Nc1cccc(C(=O)N2CCOCC2)c1)C1CCCC1 | / | . | . | / | / | / | / | /
Cc1ccccc1NC(=O)C1CCN(S(=O)(=O)c2ccc3c(c2)NC(=O)C(C)S3)CC1 (stereo unspecified) | . | . | . | . | . | . | / | /
CCC1(C)Cc2c(sc3nc(SC)nc(NCCN(C)C)c23)CO1 (stereo unspecified) | . | . | . | . | . | 26.4 | . | .
CC(=O)Oc1c(I)cc(I)cc1C(=O)Nc1ccc(Cl)cc1 | . | . | . | 57.9 | 79.8 | 26.7 | . | 61.0
Cc1cc(C)c(S(=O)(=O)NC2CC(C)(C)NC(C)(C)C2)cc1C | . | . | . | . | . | 101 | . | .
O=C(NCc1ccccc1Br)c1cccc2c1C(=O)c1ccc(N3CCOCC3)cc1S2(=O)=O | . | / | / | . | . | / | / | /
Cc1cn2c(=O)c3ncn(C4OC(CO)C(O)C4O)c3n(C)c2n1 (stereo unspecified) | / | . | . | / | / | / | / | /
